# Active and inactive are the calls of the source. No cut-off for these calls is given here.
# Legend:
# [1] = test system: U-251; experiment: Inhibition of desferrioxamine-induced VEGF mRNA expression in human U251 cells at 0.02 to 0.2 uM by quantitative RT-PCR analysis; format: functional, cell-based
# Method in brief: (§1)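 In U251 cells, induced VEGF mRNA was quantified by real-time RT-PCR after polyamide at 1, 0.2 and 0.02 μM, with DMSO ≤0.1%. Values were normalized to untreated induced cells; uninduced and DMSO-vehicle controls were run alongside.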
# [2] = test system: Nucleic Acid; experiment: Binding affinity to 14mer DNA assessed as change in melting temperature by spectrophotometry; format: nucleic-acid assay
# Method in brief: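 Thermal melting of 14-mer oligonucleotide duplexes (HRE or ARE sequence) with and without polyamide, read by UV spectrophotometry in 1 cm quartz cuvettes with a thermostatted holder. Buffer was 10 mM sodium cacodylate, 10 mM KCl, 10 mM MgCl2, 5 mM CaCl2, pH 7.0. ΔTm is taken relative to the free duplex.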
# [3] = test system: LNCaP; experiment: Inhibition of desferrioxamine-induced VEGF mRNA expression in human LNCAP cells at 1 to 2 uM by quantitative RT-PCR analysis; format: functional, cell-based
# [4] = test system: LNCaP; experiment: Cytotoxicity against human LNCAP cells after 48 hrs by WST1 assay; format: functional, cell-based
# Method in brief: (§2)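 LNCaP cells were seeded at 10-15 × 10^2 per well and allowed to settle 48 h before polyamide was added as 2× media solutions (DMSO <0.1%). After 48 h exposure, media was replaced and cells recovered 24 h. WST-1 was added for 30 min and A450 read. Wells were corrected for media-only background and normalized to untreated controls.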
# [5] = test system: LNCaP; experiment: Inhibition of dihydrotestosterone-induced prostate specific antigen expression in human LNCAP cells by quantitative RT-PCR analysis; format: functional, cell-based
# Method in brief: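 For gene-regulation IC50, DHT (1 nM)-induced LNCaP cells were dosed across 30–0.1 μM or 10–0.03 μM. PSA mRNA was quantified by real-time RT-PCR and normalized to induced untreated cells. Isotherms from three independent experiments were fitted with a modified Hill equation.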
# [6] = test system: LNCaP; experiment: Selectivity ratio of IC50 for human LNCAP cells to IC50 for inhibition of dihydrotestosterone-induced prostate specific antigen expression in human LNCAP cells; format: functional
# Method in brief: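 Ratio of WST-1 growth-inhibition IC50 (48 h exposure, 24 h recovery, LNCaP) to PSA gene-regulation IC50. The gene-regulation IC50 came from Hill-fitted RT-PCR isotherms in 1 nM DHT-induced LNCaP cells, three independent experiments.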
# [7] = test system: LNCaP; experiment: Inhibition of dihydrotestosterone-induced prostate specific antigen expression in human LNCAP cells at 1 uM by quantitative RT-PCR analysis; format: functional, cell-based
# Method in brief: (§3)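 LNCaP cells were induced with 1 nM DHT and PSA mRNA measured by quantitative real-time RT-PCR. Oxime-linked polyamides were given at 5, 1 and 0.1 μM, and unconjugated controls at 5 μM, with DMSO ≤0.1%. Expression was normalized to untreated DHT-induced cells; uninduced and DMSO controls were included.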
# [8] = test system: LNCaP; experiment: Inhibition of dihydrotestosterone-induced prostate specific antigen expression in human LNCAP cells at 5 uM by quantitative RT-PCR analysis; format: functional; method in brief: as §3
# [9] = test system: LNCaP; experiment: Cytotoxicity against human LNCAP cells at 5 uM after 48 hrs by WST1 assay; format: functional, cell-based
# [10] = test system: LNCaP; experiment: Inhibition of desferrioxamine-induced VEGF mRNA expression in human LNCAP cells at 10 uM by quantitative RT-PCR analysis; format: functional
# Method in brief: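 DFO-induced VEGF mRNA was measured in LNCaP cells by quantitative real-time RT-PCR, following the LNCaP PSA protocol but with non-charcoal-stripped FBS. Polyamide doses were 10, 2 and 0.2 μM, with DMSO ≤0.1%. Levels were normalized to untreated induced cells; untreated uninduced and DMSO controls were included.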
# [11] = test system: U-251; experiment: Inhibition of desferrioxamine-induced VEGF mRNA expression in human U251 cells at 1 uM by quantitative RT-PCR analysis; format: functional; method in brief: as §1
# [12] = test system: Nucleic Acid; experiment: Binding affinity to 5'-GTGCATACGTGGGC-3' sequence of DNA assessed as change in melting temperature by spectrophotometry; format: nucleic-acid assay
# [13] = test system: LNCaP; experiment: Cytotoxicity against human LNCAP cells assessed as cell viability at 0.01 to 30 uM after 48 hrs by WST1 assay; format: functional; method in brief: as §2
# [14] = test system: LNCaP; experiment: Inhibition of dihydrotestosterone-induced prostate specific antigen expression in human LNCAP cells at 0.1 to 5 uM by quantitative RT-PCR analysis; format: functional, cell-based; method in brief: as §3
# [15] = test system: LNCaP; experiment: Inhibition of expression in human LNCAP cells at 5 uM by quantitative RT-PCR analysis
# [16] = test system: Nucleic Acid; experiment: Binding affinity to 5'-TTGCAGAACAGCAA-3' sequence of DNA assessed as change in melting temperature by spectrophotometry; format: nucleic-acid assay
# [17] = test system: U-251; experiment: Selectivity ratio of inhibition of desferrioxamine-induced VEGF mRNA expression in human LNCAP cells to inhibition of desferrioxamine-induced VEGF mRNA expression in human U251 cells; format: functional
# [18] = test system: LNCaP; experiment: Cytotoxicity against human LNCAP cells at 0.02 to 50 uM after 48 hrs by WST1 assay; format: functional, cell-based; method in brief: as §2
# [19] = test system: U-251; experiment: Cytotoxicity against human U251 cells at 0.002 to 10 uM after 48 hrs by WST1 assay; format: functional, cell-based
# Method in brief: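 U251 cells were plated at 10-15 × 10^2 per well. After 24 h, polyamide was added in 2× media, with a 10–0.002 μM range for the core-less oxime controls. Cells were treated 48 h, then given fresh media for 24 h recovery. WST-1 was read at 450 nm after 30 min, with background correction and normalization to untreated wells.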
# [20] = test system: U-251; experiment: Cytotoxicity against human U251 cells after 48 hrs by WST1 assay; settings: U-251, 48 h
# [21] = test system: LNCaP; experiment: Cytotoxicity against human LNCAP cells at 0.01 to 30 uM after 48 hrs by WST1 assay; format: functional, cell-based; method in brief: as §2
smiles,measurement,setting,value
Cn1cc(NC(=O)c2cc(NC(=O)c3cc(NC(=O)c4nc(NC(=O)[C@H](N)CCNC(=O)c5nc(NC(=O)c6cc(NC(=O)c7nc(NC(=O)c8nccn8C)cn7C)cn6C)cn5C)cn4C)cn3C)cn2C)cc1C(=O)NCCCO/N=C\c1cccc(C(=O)O)c1,inhibition,[1],Active
same,ΔTm,[2],0.8 °C
same,inhibition,[3],Active
Cn1cc(NC(=O)c2cc(NC(=O)c3cc(NC(=O)c4nc(NC(=O)[C@H](N)CCNC(=O)c5cc(NC(=O)c6cc(NC(=O)c7cc(NC(=O)c8nccn8C)cn7C)cn6C)cn5C)cn4C)cn3C)cn2C)cc1C(=O)NCCCO/N=C\c1ccc(F)cc1,IC50,[4],0.4 µM
same,IC50,[5],600 nM
same,Ratio IC50,[6],0.7
same,inhibition,[7],Active
same,inhibition,[8],Active
same,Activity,[9],Active
same,ΔTm,[2],13.1 °C
Cn1cc(NC(=O)c2cc(NC(=O)c3nc(NC(=O)c4cc(NC(=O)[C@H](N)CCNC(=O)c5nc(NC(=O)c6cc(NC(=O)c7cc(NC(=O)c8sccc8Cl)cn7C)cn6C)cn5C)cn4C)cn3C)cn2C)cc1C(=O)NCCCO/N=C\c1cccc(F)c1,inhibition,[1],Active
same,inhibition at 10 µM,[10],80%
same,inhibition at 1 µM,[11],60%
same,ΔTm,[12],9.4 °C
Cn1cc(NC(=O)c2cc(NC(=O)c3nc(NC(=O)c4cc(NC(=O)[C@H](N)CCNC(=O)c5nc(NC(=O)c6cc(NC(=O)c7cc(NC(=O)c8sccc8Cl)cn7C)cn6C)cn5C)cn4C)cn3C)cn2C)cc1C(=O)NCCCO/N=C\c1ccc(F)cc1,inhibition,[1],Active
same,inhibition at 10 µM,[10],80%
same,inhibition at 1 µM,[11],60%
same,ΔTm,[12],10.5 °C
Cn1cc(NC(=O)c2cc(NC(=O)c3nc(NC(=O)c4cc(NC(=O)[C@H](N)CCNC(=O)c5nc(NC(=O)c6cc(NC(=O)c7cc(NC(=O)c8nccn8C)cn7C)cn6C)cn5C)cn4C)cn3C)cn2C)cc1C(=O)NCCCO/N=C\c1cccc(F)c1,IC50,[4],≥ 30 µM
same,Activity,[13],<50%
same,inhibition,[14],Active
same,ΔTm,[2],4 °C
CN(CCCNC(=O)c1cccc(C(=O)O)c1)CCCNC(=O)c1cc(NC(=O)c2cc(NC(=O)c3cc(NC(=O)c4nc(NC(=O)[C@H](N)CCNC(=O)c5cc(NC(=O)c6cc(NC(=O)c7cc(NC(=O)c8nccn8C)cn7C)cn6C)cn5C)cn4C)cn3C)cn2C)cn1C,inhibition,[15],Active
same,IC50,[4],> 30 µM
same,Activity,[13],<50%
same,ΔTm,[16],14.2 °C
same,IC50,[5],6000 nM
same,Ratio IC50,[6],>=5
same,Ratio,[17],10
Cn1cc(NC(=O)c2cc(NC(=O)c3cc(NC(=O)c4nc(NC(=O)[C@H](N)CCNC(=O)c5nc(NC(=O)c6cc(NC(=O)c7nc(NC(=O)c8nccn8C)cn7C)cn6C)cn5C)cn4C)cn3C)cn2C)cc1C(=O)NCCCO/N=C\c1ccc(F)cc1,inhibition,[1],Active
same,ΔTm,[2],0.8 °C
same,inhibition,[3],Active
CC(=O)NCCCO/N=C\c1cccc(C(=O)O)c1,IC50,[4],> 50 µM
same,Activity,[18],inactive
same,Activity,[19],inactive
same,IC50,[20],> 10 µM
Cn1cc(NC(=O)c2cc(NC(=O)c3cc(NC(=O)c4nc(NC(=O)[C@H](N)CCNC(=O)c5cc(NC(=O)c6cc(NC(=O)c7cc(NC(=O)c8nccn8C)cn7C)cn6C)cn5C)cn4C)cn3C)cn2C)cc1C(=O)NCCCO/N=C\c1cccc(C(=O)O)c1,IC50,[4],1.7 µM
same,ΔTm,[16],11.5 °C
same,IC50,[5],300 nM
same,Ratio IC50,[6],6.1
same,inhibition,[7],Active
same,inhibition,[8],Active
same,Activity,[9],Active
Cn1cc(NC(=O)c2cc(NC(=O)c3nc(NC(=O)c4cc(NC(=O)[C@H](N)CCNC(=O)c5nc(NC(=O)c6cc(NC(=O)c7cc(NC(=O)c8nccn8C)cn7C)cn6C)cn5C)cn4C)cn3C)cn2C)cc1C(=O)NCCCO/N=C\c1cccc(C(=O)O)c1,Activity,[13],<50%
same,inhibition,[14],Active
same,ΔTm,[2],2.6 °C
same,Activity,[21],inactive
Cn1cc(NC(=O)c2cc(NC(=O)c3cc(NC(=O)c4nc(NC(=O)[C@H](N)CCNC(=O)c5nc(NC(=O)c6cc(NC(=O)c7nc(NC(=O)c8nccn8C)cn7C)cn6C)cn5C)cn4C)cn3C)cn2C)cc1C(=O)NCCCO/N=C\c1cccc(F)c1,inhibition,[1],Active
same,ΔTm,[2],0.9 °C
same,inhibition,[3],Active
NCCCO/N=C\c1ccc(F)cc1,IC50,[4],> 50 µM
same,Activity,[18],inactive
same,Activity,[19],inactive
same,IC50,[20],> 10 µM
NCCCO/N=C\c1cccc(C(=O)O)c1,IC50,[4],> 50 µM
same,Activity,[18],inactive
same,Activity,[19],inactive
same,IC50,[20],> 10 µM
Cn1cc(NC(=O)c2cc(NC(=O)c3nc(NC(=O)c4cc(NC(=O)[C@H](N)CCNC(=O)c5nc(NC(=O)c6cc(NC(=O)c7cc(NC(=O)c8sccc8Cl)cn7C)cn6C)cn5C)cn4C)cn3C)cn2C)cc1C(=O)NCCCO/N=C\c1cccc(C(=O)O)c1,inhibition,[1],Active
same,inhibition at 10 µM,[10],80%
same,inhibition at 1 µM,[11],60%
same,ΔTm,[12],11.4 °C
Cn1cc(NC(=O)c2cc(NC(=O)c3cc(NC(=O)c4nc(NC(=O)[C@H](N)CCNC(=O)c5cc(NC(=O)c6cc(NC(=O)c7cc(NC(=O)c8nccn8C)cn7C)cn6C)cn5C)cn4C)cn3C)cn2C)cc1C(=O)NCCCO/N=C\c1cccc(F)c1,IC50,[4],0.6 µM
same,ΔTm,[16],12.5 °C
same,inhibition,[8],Active
same,Activity,[9],Active
CC(=O)NCCCO/N=C\c1ccc(F)cc1,IC50,[4],> 50 µM
same,Activity,[18],inactive
same,Activity,[19],inactive
same,IC50,[20],> 10 µM
Cn1cc(NC(=O)c2cc(NC(=O)c3nc(NC(=O)c4cc(NC(=O)[C@H](N)CCNC(=O)c5nc(NC(=O)c6cc(NC(=O)c7cc(NC(=O)c8nccn8C)cn7C)cn6C)cn5C)cn4C)cn3C)cn2C)cc1C(=O)NCCCO/N=C\c1ccc(F)cc1,IC50,[4],≥ 30 µM
same,Activity,[13],<50%
same,inhibition,[14],Active
same,ΔTm,[2],3.4 °C

# — ChEMBL document CHEMBL1155270, “Modifications at the C-terminus to improve pyrrole-imidazole polyamide activity in cell culture” (J Med Chem, 2009)
